Data on 19 compounds can be found in publication PMC9057999 (RSC Advances, 2020).

Like-named read-outs stand apart in the source and are kept apart here. A value given as a limit tells only on which side of the number the result lay.

The test system of one assay is Colo-205 cells. As to the kind of experiment: MTT cytotoxicity assay, colon. Format: cell-based, human. The settings on record: read-out: Colon (Colo-205) IC50. A digest of the protocol: (§1)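 Human Colo-205, PC-3, THP-1 and A549 cancer cells and normal epithelial fR-2 cells were grown in RPMI-1640 or DMEM with 10% fetal calf serum, penicillin and streptomycin, at 37 °C in 5.0% CO2. After overnight attachment, cells were exposed to 0.07, 0.7, 7.0 and 70.0 μM test compound for 24 h, then to MTT (250 μg mL−1) for 3–4 h. OD was read at 570 nm. Growth (%) = test OD/untreated OD × 100. IC50 was taken from concentration–growth curves as the mean of triplicates.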
For orientation: Tetrazolium dyes change colour on reduction, which living cells bring about.

Another assay has as its system fR-2 cells. Briefly: MTT cytotoxicity assay, normal epithelial cell line. It is filed as cell-based. The settings on record: read-out: Normal (fR-2) IC50. The procedure, abridged:
as §1

Another assay has as its system PC-3 cells. Briefly: MTT cytotoxicity assay, prostate. Format: cell-based, human. The settings on record: read-out: Prostate (PC-3) IC50. A digest of the protocol:
as §1

The next assay has as its system THP-1 cells. Briefly: MTT cytotoxicity assay, leukemia. It is filed as cell-based, human. The settings on record: read-out: Leukemia (THP-1) IC50. A digest of the protocol: as §1
Another assay concerns A549 cells. As to the kind of experiment: MTT cytotoxicity assay, lung. Format: cell-based, human. The settings on record: read-out: Lung (A549) IC50. The procedure, abridged:
as §1

In assay [1] the test system is Colo-205, PC-3, THP-1, A549 and fR-2 cells. As to the kind of experiment: MTT cytotoxicity assay, statements on the whole cell line panel. Format: cell-based. The conditions noted are these: Homo sapiens, 24 h, read-out: IC50 values (all tested cell lines). A digest of the protocol: as §1
Setting [2] is: MTT, 24 h treatment, n = 3, mean ± SD.

Take `O=c1[nH]cc(F)c(=O)[nH]1` [5-Fluorouracil, reference compound]: the IC50 is 33.9 ± 1.9 µM in the assay on Colo-205 cells (Homo sapiens, COLO 205, 24 h) and 335 ± 3.8 µM with fR-2 cells (FR2, 24 h).

Take `CCOC(=O)C1=C(C)NC(=O)NC1C(C)=CCc1cc2oc(=O)ccc2cc1OC` (stereo not drawn) [Compound 5a, Ethyl 4-(4-(6-methoxy-2-oxo-2H-chromen-7-yl)but-2-en-2-yl)-6-methyl-2-oxo-1,2,3,4-tetrahydropyrimidine-5-carboxylate]: the IC50 amounted to 37.6 ± 1.1 µM with Colo-205 cells (Homo sapiens, COLO 205, 24 h); 40.8 ± 1.7 µM in the assay on PC-3 cells (Homo sapiens, PC-3, 24 h); 65.8 ± 1.4 µM in the assay with THP-1 cells (Homo sapiens, THP-1, 24 h); 67.8 ± 1.7 µM in the assay with A549 cells (Homo sapiens, A549, 24 h); 68.8 ± 1.1 µM in the assay with fR-2 cells (FR2, 24 h).

As for `CCCC1NC(=O)NC(C)=C1C(=O)OCC` (stereo not drawn) [Compound 6a, Ethyl 1,2,3,4-tetrahydro-6-methyl-2-oxo-4-propylpyrimidine-5-carboxylate], the IC50 is over 70 µM in the assay on Colo-205 cells (Homo sapiens, COLO 205, 24 h); over 70 µM in the assay with PC-3 cells (Homo sapiens, PC-3, 24 h); over 70 µM in the assay on THP-1 cells (Homo sapiens, THP-1, 24 h); over 70 µM in the assay with A549 cells (Homo sapiens, A549, 24 h); over 70 µM in the assay with fR-2 cells (FR2, 24 h); over 70 µM in assay [1].

Turning to `CCCCC1NC(=O)NC(C)=C1C(=O)OCC` (stereo not drawn) [Compound 7a, Ethyl 4-butyl-1,2,3,4-tetrahydro-6-methyl-2-oxopyrimidine-5-carboxylate], the IC50 with Colo-205 cells (Homo sapiens, COLO 205, 24 h) was over 70 µM; with PC-3 cells (Homo sapiens, PC-3, 24 h), over 70 µM; with THP-1 cells (Homo sapiens, THP-1, 24 h), over 70 µM; with A549 cells (Homo sapiens, A549, 24 h), over 70 µM; in the assay on fR-2 cells (FR2, 24 h), over 70 µM; in assay [1], over 70 µM.

`CCCCCC1NC(=O)NC(C)=C1C(=O)OCC` (stereo not drawn) [Compound 8a]: the IC50 came to 18.6 ± 1 µM in the assay with Colo-205 cells (setting [2]); 22.2 ± 1.6 µM in the assay with PC-3 cells (setting [2]); 43.8 ± 1.4 µM with THP-1 cells (setting [2]); 63.4 ± 1.1 µM in the assay on A549 cells (setting [2]); 67.2 ± 1.5 µM in the assay on fR-2 cells (setting [2]).

For `CCCCCCC1NC(=O)NC(C)=C1C(=O)OCC` (stereo not drawn) [Compound 9a, Ethyl-4-hexyl-1,2,3,4-tetrahydro-6-methyl-2-oxo-pyrimidine-5-carboxylate], the IC50 was over 70 µM in the assay on Colo-205 cells (Homo sapiens, COLO 205, 24 h); over 70 µM in the assay on PC-3 cells (Homo sapiens, PC-3, 24 h); over 70 µM in the assay on THP-1 cells (Homo sapiens, THP-1, 24 h); over 70 µM in the assay on A549 cells (Homo sapiens, A549, 24 h); over 70 µM in the assay with fR-2 cells (FR2, 24 h); over 70 µM in assay [1].

For the compound `CCOC(=O)C1=C(C)NC(=O)NC1C=Cc1cccc(O)c1` (stereo not drawn) [Compound 10a, Ethyl-4-(3-hydroxystyryl)-1,2,3,4-tetrahydro-6-methyl-2-oxopyrimidine-5-carboxylate], the half-inhibitory concentration (IC50) is over 70 µM in the assay with Colo-205 cells (Homo sapiens, COLO 205, 24 h); 29.4 ± 1.2 µM with PC-3 cells (Homo sapiens, PC-3, 24 h); 42.1 ± 1.7 µM with THP-1 cells (Homo sapiens, THP-1, 24 h); over 70 µM in the assay with A549 cells (Homo sapiens, A549, 24 h); over 70 µM in the assay on fR-2 cells (FR2, 24 h).

`CCOC(=O)C1=C(C)NC(=O)NC1C1=Cc2ccccc2CC1` (stereo not drawn) [Compound 11a, Ethyl-4-(3,4-dihydronaphthalen-2-yl)-6-methyl-2-oxo-1,2,3,4-tetrahydropyrimidine-5-carboxylate]: the IC50 was over 70 µM in the assay on Colo-205 cells (Homo sapiens, COLO 205, 24 h); 29.3 ± 1.3 µM with PC-3 cells (Homo sapiens, PC-3, 24 h); over 70 µM with THP-1 cells (Homo sapiens, THP-1, 24 h); over 70 µM in the assay on A549 cells (Homo sapiens, A549, 24 h); over 70 µM in the assay with fR-2 cells (FR2, 24 h).

Turning to `CCOC(=O)C1=C(C)NC(=O)NC1C1=C(Cl)c2ccccc2CC1` (stereo not drawn) [Compound 12a, Ethyl-4-(1-chloro-3,4-dihydronaphthalen-2-yl)-6-methyl-2-oxo-1,2,3,4-tetrahydropyrimidine-5-carboxylate], the IC50 is over 70 µM in the assay with Colo-205 cells (Homo sapiens, COLO 205, 24 h); over 70 µM in the assay on PC-3 cells (Homo sapiens, PC-3, 24 h); over 70 µM in the assay on THP-1 cells (Homo sapiens, THP-1, 24 h); over 70 µM with A549 cells (Homo sapiens, A549, 24 h); over 70 µM in the assay on fR-2 cells (FR2, 24 h); over 70 µM in assay [1].

As to `CCOC(=O)C1=C(C)NC(=O)NC1/C(CC(=O)OC)=C(\Cl)c1ccc(OC)c(OC)c1` (stereo not drawn) [Compound 13a, Ethyl-4-((Z)-3-(methoxycarbonyl)-1-chloro-1-(3,4-dimethoxyphenyl)prop-1-en-2-yl)-1,2,3,4-tetrahydro-6-methyl-2-oxopyrimidine-5-carboxylate], the IC50 in the assay on Colo-205 cells (Homo sapiens, COLO 205, 24 h) turned out to be 59.4 ± 1.6 µM; in the assay with PC-3 cells (Homo sapiens, PC-3, 24 h), 35.4 ± 2.2 µM; in the assay on THP-1 cells (Homo sapiens, THP-1, 24 h) it was 23.2 ± 1.4 µM; in the assay with A549 cells (Homo sapiens, A549, 24 h), 30.3 ± 2.9 µM; in the assay with fR-2 cells (FR2, 24 h) it was 67.6 ± 2.5 µM.

Take `CCOC(=O)C1=C(C)NC(=O)NC1c1ccc2c(c1)CCC(C)(C)O2` (stereo not drawn) [Compound 14a, Ethyl-1,2,3,4-tetrahydro-6-methyl-4-(2,2-dimethylchroman-6-yl)-2-oxo-pyrimidine-5-carboxylate]: the IC50 in the assay on Colo-205 cells (Homo sapiens, COLO 205, 24 h) was over 70 µM; in the assay on PC-3 cells (Homo sapiens, PC-3, 24 h), over 70 µM; in the assay with THP-1 cells (Homo sapiens, THP-1, 24 h), over 70 µM; in the assay with A549 cells (Homo sapiens, A549, 24 h) it was over 70 µM; in the assay on fR-2 cells (FR2, 24 h), over 70 µM.

Turning to `CCOC(=O)C1=C(C)NC(=O)NC1/C=C\c1ccc2c(c1)CCC(C)(C)O2` (stereo not drawn) [Compound 15a, Ethyl-1,2,3,4-tetrahydro-6-methyl-4-((Z)-2-(2,2-dimethylchroman-6-yl)vinyl)-2-oxo-pyrimidine-5-carboxylate], the IC50 is 27.3 ± 1.8 µM in the assay with Colo-205 cells (Homo sapiens, COLO 205, 24 h); over 70 µM in the assay on PC-3 cells (Homo sapiens, PC-3, 24 h); over 70 µM in the assay on THP-1 cells (Homo sapiens, THP-1, 24 h); over 70 µM in the assay on A549 cells (Homo sapiens, A549, 24 h); over 70 µM in the assay with fR-2 cells (FR2, 24 h).

As for `CCOC(=O)C1=C(C)NC(=O)NC1C=Cc1cccc(OC)c1OC` (stereo not drawn) [Compound 17a, Ethyl 4-(2,3-dimethoxystyryl)-1,2,3,4-tetrahydro-6-methyl-2-oxopyrimidine-5-carboxylate], the IC50 is 38.2 ± 1.4 µM in the assay on Colo-205 cells (Homo sapiens, COLO 205, 24 h); 47.9 ± 2.1 µM with PC-3 cells (Homo sapiens, PC-3, 24 h); over 70 µM with THP-1 cells (Homo sapiens, THP-1, 24 h); 26.4 ± 1.1 µM with A549 cells (Homo sapiens, A549, 24 h); over 70 µM with fR-2 cells (FR2, 24 h).

As for `CCOC(=O)C1=C(C)NC(=O)NC1C=Cc1cc(OC)c(OC)c(OC)c1` (stereo not drawn) [Compound 18a, Ethyl 4-(3,4,5-trimethoxystyryl)-1,2,3,4-tetrahydro-6-methyl-2-oxopyrimidine-5-carboxylate], the IC50 in the assay with Colo-205 cells (Homo sapiens, COLO 205, 24 h) was over 70 µM; in the assay on PC-3 cells (Homo sapiens, PC-3, 24 h), over 70 µM; in the assay with THP-1 cells (Homo sapiens, THP-1, 24 h), over 70 µM; in the assay with A549 cells (Homo sapiens, A549, 24 h), over 70 µM; with fR-2 cells (FR2, 24 h) it was over 70 µM; in assay [1] it was over 70 µM.

On to `CCOC(=O)C1=C(C)NC(=O)NC1C=Cc1ccc(OC)cc1OC` (stereo not drawn) [Compound 19a, Ethyl-4-(2,4-dimethoxystyryl)-1,2,3,4-tetrahydro-6-methyl-2-oxopyrimidine-5-carboxylate], for which the concentration for half-maximal inhibition (IC50) in the assay on Colo-205 cells (Homo sapiens, COLO 205, 24 h) was 33.7 ± 1.8 µM; in the assay on PC-3 cells (Homo sapiens, PC-3, 24 h) it was over 70 µM; with THP-1 cells (Homo sapiens, THP-1, 24 h), over 70 µM; in the assay with A549 cells (Homo sapiens, A549, 24 h), 47.8 ± 2.4 µM; in the assay with fR-2 cells (FR2, 24 h), over 70 µM.

As to `CCOC(=O)C1=C(C)NC(=O)NC1/C=C/c1ccc2c(c1)OCO2` (stereo not drawn) [Compound 20a, Ethyl-4-((E)-2-(benzo[d][1,3]dioxol-6-yl)vinyl)-1,2,3,4-tetrahydro-6-methyl-2-oxo pyrimidine-5-carboxylate], the IC50 was 23.4 ± 1.4 µM in the assay on Colo-205 cells (setting [2]); over 70 µM in the assay with PC-3 cells (setting [2]); over 70 µM in the assay with THP-1 cells (setting [2]); over 70 µM in the assay on A549 cells (setting [2]); 68.7 ± 1.1 µM in the assay on fR-2 cells (setting [2]).

Turning to `CCOC(=O)C1=C(C)NC(=O)NC1c1ccc2c(c1)OCO2` (stereo not drawn) [Compound 21a, Ethyl-4-(benzo[d][1,3]dioxol-6-yl)-1,2,3,4-tetrahydro-6-methyl-2-oxopyrimidine-5-carboxylate], the IC50 is 48.1 ± 2.1 µM in the assay with Colo-205 cells (Homo sapiens, COLO 205, 24 h); over 70 µM in the assay on PC-3 cells (Homo sapiens, PC-3, 24 h); over 70 µM with THP-1 cells (Homo sapiens, THP-1, 24 h); over 70 µM with A549 cells (Homo sapiens, A549, 24 h); over 70 µM with fR-2 cells (FR2, 24 h).

As for `COc1cccc2c1C(=O)c1c(O)c3c(c(O)c1C2=O)C[C@@](O)(C(=O)CO)C[C@@H]3O[C@H]1C[C@H](N)[C@H](O)[C@H](C)O1` [Doxorubicin, reference compound], in the assay with THP-1 cells (Homo sapiens, THP-1, 24 h), the IC50 amounted to 0.018 ± 0.004 µM.

As for `CC(=O)O[C@H]1C(=O)[C@@]2(C)[C@H]([C@H](OC(=O)c3ccccc3)[C@]3(O)C[C@H](OC(=O)[C@H](O)[C@@H](NC(=O)c4ccccc4)c4ccccc4)C(C)=C1C3(C)C)[C@]1(OC(C)=O)CO[C@@H]1C[C@@H]2O` [Paclitaxel, reference compound], the IC50 in the assay with PC-3 cells (Homo sapiens, PC-3, 24 h) amounted to 0.048 ± 0.008 µM; in the assay on A549 cells (Homo sapiens, A549, 24 h), 5.1 ± 0.4 µM.

The term IC50 denotes the concentration at which inhibition is half-maximal.
